Assay results taken from ChEMBL document CHEMBL1157765, “Synthesis of DOTA-conjugated multimeric [Tyr3]octreotide peptides via a combination of Cu(I)-catalyzed "click" cycloaddition and thio acid/sulfonyl azide "sulfo-click" amidation and their in vivo evaluation” (J Med Chem, 2010).
pIC50: −log10 of the molar value.

How the values were obtained:
[1] = Octanol-water partition coefficient, log D at pH 7.4; type: physicochemical
Outline: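 ¹¹¹In-labeled conjugate (~148 kBq) in PBS pH 7.4 mixed 1:1 with n-octanol and shaken 2 min. Phases separated by centrifugation (5 min, 250g); triplicate aliquots of each layer γ-counted. log D = log₁₀(octanol counts/aqueous counts), from at least two independent experiments.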

[2] = Biodistribution in adrenal gland of BALB/c mouse bearing rat AR42J cells at 0.37 MBq, iv after 2 hrs under cold condition; type: ADME, organism-based, AR-42J; conditions: in vivo
Outline: (§1)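 Receptor block: groups of three AR42J tumor-bearing male BALB/c nude mice co-injected iv via tail vein with 0.37 MBq (0.1 μg) ¹¹¹In-DOTA conjugate plus 50 μg octreotide. Killed by CO₂/O₂ at 2 h; blood, tumor and tissues dissected, weighed and γ-counted against 1% injected-activity standards; %ID/g reported as mean ± SD.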

Blood [3] = assay: Biodistribution in blood of BALB/c mouse bearing rat AR42J cells at 0.37 MBq, iv after 2 hrs under cold condition; type: ADME, organism-based, AR-42J; conditions: in vivo; outline: as §1
[4] = Biodistribution in adrenal gland of BALB/c mouse bearing rat AR42J cells at 0.37 MBq, iv after 2 hrs; type: ADME, organism-based, AR-42J; conditions: in vivo
Outline: (§2)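 AR42J tumor grown in right flank of male BALB/c nude mice (20-25 g, 6-8 weeks) by sc injection of 5 × 10⁶ cells; used after ~2 weeks at 4-6 mm diameter. Groups of five received 0.37 MBq (0.1 μg) ¹¹¹In-DOTA conjugate iv via tail vein (labeled in 0.25 M NH₄OAc pH 5.5, 95 °C, 15 min). Tissues dissected at 2, 6 or 24 h, weighed, γ-counted against 1% injected-activity standards; %ID/g, mean ± SD.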

Kidney [5] = assay: Biodistribution in kidney of BALB/c mouse bearing rat AR42J cells at 0.37 MBq, iv after 6 hrs; type: ADME, organism-based, AR-42J; conditions: in vivo; outline: as §2
Liver [6] = assay: Biodistribution in liver of BALB/c mouse bearing rat AR42J cells at 0.37 MBq, iv after 6 hrs; type: ADME, organism-based, AR-42J; conditions: in vivo; outline: as §2
[7] = Biodistribution in tumor of BALB/c mouse bearing rat AR42J cells at 0.37 MBq, iv after 6 hrs; type: ADME, organism-based, Neoplasm, AR-42J; conditions: in vivo; outline: as §2
Kidney [8] = assay: Biodistribution in kidney of BALB/c mouse bearing rat AR42J cells at 0.37 MBq, iv after 2 hrs; type: ADME, organism-based, AR-42J; conditions: in vivo; outline: as §2
Stomach [9] = assay: Biodistribution in stomach of BALB/c mouse bearing rat AR42J cells at 0.37 MBq, iv after 2 hrs; type: ADME, organism-based, AR-42J; conditions: in vivo; outline: as §2
Stomach [10] = assay: Biodistribution in stomach of BALB/c mouse bearing rat AR42J cells at 0.37 MBq, iv after 2 hrs under cold condition; type: ADME, organism-based, AR-42J; conditions: in vivo; outline: as §1
[11] = Biodistribution in adrenal gland of BALB/c mouse bearing rat AR42J cells at 0.37 MBq, iv after 24 hrs; type: ADME, organism-based, AR-42J; conditions: in vivo; outline: as §2
Kidney [12] = assay: Biodistribution in kidney of BALB/c mouse bearing rat AR42J cells at 0.37 MBq, iv after 2 hrs under cold condition; type: ADME, organism-based, AR-42J; conditions: in vivo; outline: as §1
Stomach [13] = assay: Biodistribution in stomach of BALB/c mouse bearing rat AR42J cells at 0.37 MBq, iv after 24 hrs; type: ADME, organism-based, AR-42J; conditions: in vivo; outline: as §2
Blood [14] = assay: Biodistribution in blood of BALB/c mouse bearing rat AR42J cells at 0.37 MBq, iv after 2 hrs; type: ADME, organism-based, AR-42J; conditions: in vivo; outline: as §2
Pancreas [15] = assay: Biodistribution in pancreas of BALB/c mouse bearing rat AR42J cells at 0.37 MBq, iv after 2 hrs under cold condition; type: ADME, organism-based, AR-42J; conditions: in vivo; outline: as §1
Pancreas [16] = assay: Biodistribution in pancreas of BALB/c mouse bearing rat AR42J cells at 0.37 MBq, iv after 6 hrs; type: ADME, organism-based, AR-42J; conditions: in vivo; outline: as §2
Pancreas [17] = assay: Biodistribution in pancreas of BALB/c mouse bearing rat AR42J cells at 0.37 MBq, iv after 2 hrs; type: ADME, organism-based, AR-42J; conditions: in vivo; outline: as §2
Kidney [18] = assay: Biodistribution in kidney of BALB/c mouse bearing rat AR42J cells at 0.37 MBq, iv after 24 hrs; type: ADME, organism-based, AR-42J; conditions: in vivo; outline: as §2
[19] = Biodistribution in tumor of BALB/c mouse bearing rat AR42J cells at 0.37 MBq, iv after 24 hrs; type: ADME, organism-based, Neoplasm, AR-42J; conditions: in vivo; outline: as §2
Liver [20] = assay: Biodistribution in liver of BALB/c mouse bearing rat AR42J cells at 0.37 MBq, iv after 2 hrs under cold condition; type: ADME, organism-based, AR-42J; conditions: in vivo; outline: as §1
Blood [21] = assay: Biodistribution in blood of BALB/c mouse bearing rat AR42J cells at 0.37 MBq, iv after 6 hrs; type: ADME, organism-based, AR-42J; conditions: in vivo; outline: as §2
[22] = Biodistribution in adrenal gland of BALB/c mouse bearing rat AR42J cells at 0.37 MBq, iv after 6 hrs; type: ADME, organism-based, AR-42J; conditions: in vivo; outline: as §2
Liver [23] = assay: Biodistribution in liver of BALB/c mouse bearing rat AR42J cells at 0.37 MBq, iv after 2 hrs; type: ADME, organism-based, AR-42J; conditions: in vivo; outline: as §2
Liver [24] = assay: Biodistribution in liver of BALB/c mouse bearing rat AR42J cells at 0.37 MBq, iv after 24 hrs; type: ADME, organism-based, AR-42J; conditions: in vivo; outline: as §2
[25] = Biodistribution in tumor of BALB/c mouse bearing rat AR42J cells at 0.37 MBq, iv after 2 hrs; type: ADME, organism-based, Neoplasm, AR-42J; conditions: in vivo; outline: as §2
[26] = Biodistribution in tumor of BALB/c mouse bearing rat AR42J cells at 0.37 MBq, iv after 2 hrs under cold condition; type: ADME, organism-based, Neoplasm, AR-42J; conditions: in vivo; outline: as §1
Pancreas [27] = assay: Biodistribution in pancreas of BALB/c mouse bearing rat AR42J cells at 0.37 MBq, iv after 24 hrs; type: ADME, organism-based, AR-42J; conditions: in vivo; outline: as §2
Stomach [28] = assay: Biodistribution in stomach of BALB/c mouse bearing rat AR42J cells at 0.37 MBq, iv after 6 hrs; type: ADME, organism-based, AR-42J; conditions: in vivo; outline: as §2
[29] = target: Somatostatin receptor type 2 (Rattus norvegicus, UniProt P30680); assay: Displacement of [111In]DOTA0,Tyr3]octreotide from SSTR2 receptor in rat AR42J cells; type: cell-based, AR-42J
Somatostatin receptor type 2, sequence (P30680 whole entry): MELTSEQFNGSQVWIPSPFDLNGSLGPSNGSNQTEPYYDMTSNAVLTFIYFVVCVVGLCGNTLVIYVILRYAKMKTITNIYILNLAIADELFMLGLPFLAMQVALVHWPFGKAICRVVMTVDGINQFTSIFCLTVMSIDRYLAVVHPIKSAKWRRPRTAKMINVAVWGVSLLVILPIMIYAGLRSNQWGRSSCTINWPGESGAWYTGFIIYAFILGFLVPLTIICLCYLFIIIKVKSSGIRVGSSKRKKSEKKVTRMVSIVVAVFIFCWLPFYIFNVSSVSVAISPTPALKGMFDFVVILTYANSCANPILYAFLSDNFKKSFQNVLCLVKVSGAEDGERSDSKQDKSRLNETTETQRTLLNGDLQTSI
Outline: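 AR42J cells (DMEM, 10% FCS, 37 °C, 5% CO₂) seeded 8 × 10⁵/well and grown to confluence, washed with DMEM + 0.1% BSA. Incubated 3 h at 37 °C with [¹¹¹In-DOTA⁰,Tyr³]octreotide tracer (40 000 dpm) and unlabeled peptide at 0.1-300 nM. Washed twice; cell-bound activity γ-counted. IC₅₀ from fitted sigmoidal displacement curves with 95% CI.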

Blood [30] = assay: Biodistribution in blood of BALB/c mouse bearing rat AR42J cells at 0.37 MBq, iv after 24 hrs; type: ADME, organism-based, AR-42J; conditions: in vivo; outline: as §2

Compound | logD [1] | Drug uptake [2] [% ID/g] | Drug uptake (Blood [3]) [% ID/g] | Drug uptake [4] [% ID/g] | Drug uptake (Kidney [5]) [% ID/g] | Drug uptake (Liver [6]) [% ID/g] | Drug uptake [7] [% ID/g] | Drug uptake (Kidney [8]) [% ID/g] | Drug uptake (Stomach [9]) [% ID/g] | Drug uptake (Stomach [10]) [% ID/g] | Drug uptake [11] [% ID/g] | Drug uptake (Kidney [12]) [% ID/g] | Drug uptake (Stomach [13]) [% ID/g] | Drug uptake (Blood [14]) [% ID/g] | Drug uptake (Pancreas [15]) [% ID/g] | Drug uptake (Pancreas [16]) [% ID/g] | Drug uptake (Pancreas [17]) [% ID/g] | Drug uptake (Kidney [18]) [% ID/g] | Drug uptake [19] [% ID/g] | Drug uptake (Liver [20]) [% ID/g] | further results
C[C@@H](O)[C@@H]1NC(=O)[C@H](CCCCN)NC(=O)[C@@H](Cc2c[nH]c3ccccc23)NC(=O)[C@H](Cc2ccc(O)cc2)NC(=O)[C@@H](NC(=O)[C@@H](Cc2ccccc2)NC(=O)CCCCCn2cc(CO)nn2)CSSC[C@@H](C(=O)N[C@H](CO)[C@@H](C)O)NC1=O | -3.59 |  |  |  |  |  |  |  |  |  |  |  |  |  |  |  |  |  |  |  | 
C[C@@H](O)[C@@H]1NC(=O)[C@H](CCCCN)NC(=O)[C@@H](Cc2c[nH]c3ccccc23)NC(=O)[C@H](Cc2ccc(O)cc2)NC(=O)[C@@H](NC(=O)[C@@H](Cc2ccccc2)NC(=O)CCCCCn2cc(COc3cc(OCc4cn(CCCCCC(=O)N[C@H](Cc5ccccc5)C(=O)N[C@H]5CSSC[C@@H](C(=O)N[C@H](CO)[C@@H](C)O)NC(=O)[C@H]([C@@H](C)O)NC(=O)[C@H](CCCCN)NC(=O)[C@@H](Cc6c[nH]c7ccccc67)NC(=O)[C@H](Cc6ccc(O)cc6)NC5=O)nn4)cc(C(=O)NS(=O)(=O)CCNC(=O)CN4CCN(CC(=O)O)CCN(CC(=O)O)CCN(CC(=O)O)CC4)c3)nn2)CSSC[C@@H](C(=O)N[C@H](CO)[C@@H](C)O)NC1=O | -1.79 | 1.56 | 2.31 | 2.69 | 65.61 | 14.92 | 30.91 | 92.2 | 10.21 | 3.46 | 1.27 | 57.78 | 2.97 | 1.52 | 1.18 | 1.69 | 2.96 | 11.74 | 12.14 | 22.67 | Drug uptake (Blood [21]): 0.86 % ID/g; Drug uptake [22]: 2.49 % ID/g; Drug uptake (Liver [23]): 18.67 % ID/g; Drug uptake (Liver [24]): 5.54 % ID/g; Drug uptake [25]: 25.31 % ID/g; Drug uptake [26]: 5.55 % ID/g; Drug uptake (Pancreas [27]): 0.36 % ID/g; Drug uptake (Stomach [28]): 7.78 % ID/g; pIC50 [29]: 8.61; Drug uptake (Blood [30]): 0.17 % ID/g
C[C@@H](O)[C@@H]1NC(=O)[C@H](CCCCN)NC(=O)[C@@H](Cc2c[nH]c3ccccc23)NC(=O)[C@H](Cc2ccc(O)cc2)NC(=O)[C@@H](NC(=O)[C@@H](Cc2ccccc2)NC(=O)CCCCCn2cc(COc3cccc(C(=O)NS(=O)(=O)CCNC(=O)CN4CCN(CC(=O)O)CCN(CC(=O)O)CCN(CC(=O)O)CC4)c3)nn2)CSSC[C@@H](C(=O)N[C@H](CO)[C@@H](C)O)NC1=O | -2.2 | 2.38 | 3.46 | 1.86 | 10.96 | 0.22 | 21.32 | 54.19 | 7.54 | 2.16 | 0.63 | 62.74 | 2.83 | 0.27 | 1.07 | 0.63 | 2.92 | 2.53 | 10.75 | 3.61 | Drug uptake (Blood [21]): 0.13 % ID/g; Drug uptake [22]: 0.78 % ID/g; Drug uptake (Liver [23]): 0.52 % ID/g; Drug uptake (Liver [24]): 0.09 % ID/g; Drug uptake [25]: 42.33 % ID/g; Drug uptake [26]: 4.82 % ID/g; Drug uptake (Pancreas [27]): 0.17 % ID/g; Drug uptake (Stomach [28]): 6.11 % ID/g; pIC50 [29]: 8.88; Drug uptake (Blood [30]): 0.04 % ID/g
